# TRPC4 PAM = allosterically enhances the mouse TRPC4 cation channel; B-score at 10 µM; Q9QUQ5; 310,000 compounds, 0.42% hits; AID 2227; HEK293 TRPC4beta/mu-opioid, DAMGO EC20, Fluo-4 Ca2+ flux; stronger effect = higher value;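 active = B-score of calcium response area above 5 SD of library B-scores, with initial fluorescence ratio within 5 SD of library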;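 also: B-score of integrated fluorescence ratio over time as area under calcium response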
# Target sequence (Q9QUQ5 whole entry, looked up): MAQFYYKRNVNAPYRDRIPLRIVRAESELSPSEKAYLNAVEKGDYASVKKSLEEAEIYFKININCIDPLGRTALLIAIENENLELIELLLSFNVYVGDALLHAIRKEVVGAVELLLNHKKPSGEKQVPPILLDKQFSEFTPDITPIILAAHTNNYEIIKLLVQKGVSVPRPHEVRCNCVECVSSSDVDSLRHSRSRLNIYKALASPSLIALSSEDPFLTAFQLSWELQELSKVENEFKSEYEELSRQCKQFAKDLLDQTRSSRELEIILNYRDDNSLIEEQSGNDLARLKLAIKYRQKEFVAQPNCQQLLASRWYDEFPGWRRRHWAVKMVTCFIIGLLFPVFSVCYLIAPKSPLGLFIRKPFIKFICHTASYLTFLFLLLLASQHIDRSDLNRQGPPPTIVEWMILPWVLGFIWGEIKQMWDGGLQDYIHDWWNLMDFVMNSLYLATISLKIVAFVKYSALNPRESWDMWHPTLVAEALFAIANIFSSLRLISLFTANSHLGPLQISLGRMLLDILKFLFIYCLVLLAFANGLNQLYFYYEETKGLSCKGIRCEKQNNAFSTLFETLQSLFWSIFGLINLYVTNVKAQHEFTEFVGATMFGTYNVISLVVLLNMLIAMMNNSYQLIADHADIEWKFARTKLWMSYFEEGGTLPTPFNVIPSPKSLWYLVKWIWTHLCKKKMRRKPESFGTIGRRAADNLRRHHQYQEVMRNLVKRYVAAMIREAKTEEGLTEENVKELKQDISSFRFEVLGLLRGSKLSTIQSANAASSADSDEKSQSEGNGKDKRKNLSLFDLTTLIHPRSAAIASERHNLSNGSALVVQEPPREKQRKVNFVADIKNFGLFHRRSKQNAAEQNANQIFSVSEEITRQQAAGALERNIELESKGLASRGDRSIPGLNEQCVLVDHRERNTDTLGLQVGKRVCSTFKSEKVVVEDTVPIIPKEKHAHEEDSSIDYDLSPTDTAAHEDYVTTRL
# TRPC6 activator = activators of mouse TRPC6 channel; Q61143; HEK293-TRPC6 membrane potential dye fluorescence; stronger effect = higher value; B-score at 10 µM; 310,000 compounds, 0.13% hits;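 active = B-score of the integrated fluorescence ratio above library mean plus 3 SD, and starting fluorescence ratio within library mean plus 5 SD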;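 also: higher score means more depolarization so channel activation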
# TRPC4 block = TRPC4 (mouse) channel inhibition; B-score at 10 µM; 300,000 compounds, 0.39% hits; AID 2247; HEK293 TRPC4beta/mu-opioid, DAMGO-evoked Fluo4 calcium flux; stronger effect = lower value;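 active = B-score over 3 SD under the library average, no early fluorescence shift, positive overall ratio signal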
#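 Assay system – HEK293 line stably carrying TRPC4beta and mu-opioid receptor · Doses – single dose · Detection – Fluo4 calcium-dye fluorescence, kinetic read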
# TRPC4 agonist = activators of mouse TRPC4 channel. Q9QUQ5. HEK293 TRPC4beta/mu-opioid, Fluo4 calcium fluorescence; stronger effect = higher value. B-score at 10 µM. 310,000 compounds, 0.49% hits. AID 2237;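 active = B-score above 5 SD of library B-scores, and initial fluorescence ratio not above library mean plus 5 SD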;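 also: positive B-score marks a calcium rise read as TRPC4 activation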
#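 Assay system – TRPC4beta and mu-opioid receptor HEK293 stable cells · Measured by – Fluo4 fluorescence, kinetic · Schedule – dye loading 45 min room temperature, 110 s kinetic read · Read-out – B-scored integrated calcium fluorescence ratio · Controls – buffer and maximal DAMGO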
# TRPC6 inhibitor = blocks the mouse TRPC6 cation channel; Q61143; HEK293-TRPC6, membrane potential dye, ACh-evoked depolarization; stronger effect = lower value; B-score at 10 µM; 310,000 compounds, 1.1% hits;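 active = B-score under library mean minus 3 SD, initial fluorescence not abnormally high, positive integrated signal ratio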;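 also: B-score derived from integrated fluorescence ratio over the kinetic read; more negative B-score means stronger inhibition of depolarization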
# TRPC4 sel inh 2 = second selectivity test of TRPC6 inhibitors: effect on mouse TRPC4 | AID 2776 | 920 compounds, 42% hits | inhibition, % at 10 µM | HEK293 TRPC4/MOR, membrane potential dye fluorescence; channel activated by saturating DAMGO dose | shares compounds with TRPC6 inhibitor;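 active = compounds whose fluorescence signal differed from control wells by over 3 SD, either direction, in both duplicate plates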
# TRPC4 spec = tests whether TRPC6 inhibitors also affect mouse TRPC4; AID 2777; HEK293 TRPC4/mu-opioid, membrane potential fluorescence; shares compounds with TRPC6 inhibitor; 920 compounds, 61% hits; activity change, negative = inhibition, % at 10 µM;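 active = rise or fall in signal beyond 3 SD of buffer-only wells in both replicate plates, either sign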;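 also: integrated kinetic ratio of fluorescence range over baseline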
# HEK293 MPD ctr 2-1 = parental HEK293 nonspecific activity of TRPC6 inhibitors, second screen. shares compounds with TRPC6 inhibitor. AID 2779. signal change vs control, % at 10 µM. 920 compounds, 31% hits. parental HEK293 membrane potential dye fluorescence; maximal acetylcholine challenge after compound addition;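 active = membrane potential signal moving either way by over 3 SD of the maximum-effect control, in both duplicate plates, meaning non-specific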
# HEK293 MPD ctr-1 = checks TRPC6 inhibitor effects in parental HEK293 cells. shares compounds with TRPC6 inhibitor. parental HEK293 membrane potential dye fluorescence. membrane potential signal change, % at 10 µM. 920 compounds, 60% hits. AID 2780;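 active = membrane potential signal shifting up or down by more than 3 SD of buffer-only wells, on both duplicate plates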
# HEK293 MPD ctr-2 = counter-screen for TRPC6 modulators: effect in parental HEK293 cells; shares compounds with TRPC6 inhibitor; membrane potential dye fluorescence; membrane potential signal change, % at 10 µM; 2,400 compounds, 51% hits; AID 488924;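 active = membrane potential signal moves up or down beyond 5 SD from buffer-only wells, on both duplicate plates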
# HEK293 MPD ctr 2-2 = second check of TRPC6 modulator effects in parental HEK293 cells; shares compounds with TRPC6 inhibitor; membrane potential dye fluorescence; after compound, maximal acetylcholine stimulation; inhibition, % at 10 µM; 2,400 compounds, 14% hits; AID 488926;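 active = membrane potential signal drops by more than 5 SD from the mean control signal, in both duplicate plates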;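 also: plate controls were acetylcholine ECmax control wells for no effect and buffer only wells for full effect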
# TRPC4 ctr mod = selectivity of TRPC6 modulators against mouse TRPC4 | shares compounds with TRPC6 inhibitor | HEK293 TRPC4/mu-opioid, membrane potential fluorescence | percent change from control (negative = decrease, positive = increase), % at 10 µM | 2,400 compounds, 69% hits | AID 488927;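 active = membrane potential signal moved up or down beyond 5 SD of buffer control wells, in both duplicate plates, actives on both sides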;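 also: plate controls were assay buffer wells for no effect and DAMGO maximal-effect wells for full effect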
# TRPC4 ctr inh 2 = second check of whether TRPC6 modulators also affect mouse TRPC4 | shares compounds with TRPC6 inhibitor | HEK293 TRPC4/mu-opioid, membrane potential dye fluorescence; stimulated with maximal-effect DAMGO | inhibition, % at 10 µM | 2,400 compounds, 55% hits;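 active = drop in membrane potential signal beyond 5 SD of the control wells in both duplicate plates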;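 also: TRPC4 counter screen for TRPC6 hits run under conditions tuned for TRPC6 not TRPC4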
# TRPC6 inh conf = confirmation of mouse TRPC6 inhibitors | inhibition, % at 10 µM | 3,300 compounds, 43% hits | HEK293-TRPC6, membrane potential dye, ACh-evoked depolarization | shares compounds with TRPC6 inhibitor;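 active = fluorescence ratio falls more than 5 SD below the full-stimulation control mean, in both duplicate runs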;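 also: integrated fluorescence ratio of peak minus minimum over baseline after agonist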
# TRPC6 act conf = mouse TRPC6 activator confirmation; shares compounds with TRPC6 inhibitor; 2,800 compounds, 11% hits; HEK293-TRPC6 membrane potential dye fluorescence, FDSS; activation, % at 10 µM;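 active = ratio signal rise beyond 5 SD above unstimulated control wells' mean, seen in both duplicate runs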;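 also: plate controls were buffer EC0 wells for no effect and acetylcholine ECmax response for full effect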
# Numbers without * were called inactive; i = inactive; · = not tested or not shown; + = active, no number. In the library only some 2.3% were active in any assay of this set; here they are far more common.
SMILES,TRPC4 PAM,TRPC6 activator,TRPC4 block,TRPC4 agonist,TRPC6 inhibitor,HEK293 MPD ctr-2,HEK293 MPD ctr 2-2,TRPC4 ctr mod,TRPC4 ctr inh 2,TRPC6 inh conf,TRPC6 act conf,others
CC(C(=O)Nc1cccc([N+](=O)[O-])c1)N1C(=O)NC2(CCCC2)C1=O (stereo not given),i,i,i,i,i,·,·,·,·,·,·,
O=C(NC1CCCC1)C(c1ccncc1)N(C(=O)Cn1nnc(-c2ccccc2F)n1)c1cccc(F)c1 (stereo not given),i,i,i,i,i,·,·,·,·,·,·,
CCOC(=O)c1cnc2ccc(OCC)cc2c1NCCN1CCOCC1,i,i,i,i,-5.2*,i,i,i,41%*,i,i,
Cc1cccn2c(=O)c3cc(C(N)=S)c(=N)n(CCCOC(C)C)c3nc12,i,i,i,i,-7.3*,·,·,·,·,i,i,TRPC4 sel inh 2=i;TRPC4 spec=-19%*;HEK293 MPD ctr 2-1=i;HEK293 MPD ctr-1=-408%*
c1ccc(-c2nc(N3CCCCCC3)c3ccccc3n2)nc1,i,i,i,i,-9.7*,-202%*,70%*,-30%*,73%*,62%*,i,
CCOC(=O)c1cnc2ccccc2c1NCCO,i,i,i,i,-5.6*,-108%*,i,-14%*,40%*,49%*,i,
O=S(=O)(NCC(c1ccc2c(c1)OCO2)N1CCOCC1)c1ccccc1 (stereo not given),i,i,i,i,i,·,·,·,·,·,·,
COCCn1c(SCC(=O)N(C)c2c(N)n(Cc3ccccc3)c(=O)[nH]c2=O)nnc1-c1cccc(C)c1,i,i,i,i,i,·,·,·,·,·,·,
Cc1cc(NCc2ccccn2)nc2ccccc12,i,i,i,i,-8.9*,·,·,·,·,95%*,i,TRPC4 sel inh 2=49%*;TRPC4 spec=-20%*;HEK293 MPD ctr 2-1=i;HEK293 MPD ctr-1=-292%*
COc1ccccc1CNCC(=O)Nc1ccc(C#N)cc1,i,i,i,i,i,·,·,·,·,·,·,
Cc1ccc(-c2cc3cccc[n+]3cc2-c2ccc(C)cc2)cc1,i,i,i,i,-5.8*,-134%*,i,-20%*,29%*,60%*,i,
CCSC(=Nc1ccccc1)Nc1ccccc1,i,i,i,i,i,·,·,·,·,·,·,
O=C1c2ccccc2C(=O)c2c1cccc2N1CCOCC1,i,i,i,i,i,·,·,·,·,·,·,
CN(C)c1ccc(/C=C(/C(=O)c2ccc(Cl)cc2Cl)n2cncn2)cc1,i,49*,i,52*,-6.4*,+,+,266%*,i,i,487%*,
O=C(c1ccc(C(=O)N2CCCc3ccccc32)s1)N1CCCc2ccccc21,i,i,i,i,-6.6*,·,·,·,·,i,·,TRPC4 sel inh 2=i;TRPC4 spec=3.9%*;HEK293 MPD ctr 2-1=i;HEK293 MPD ctr-1=3.6%*
CC(=O)CSc1ccc(C(=O)O)cn1,i,i,i,i,i,·,·,·,·,·,·,
O=C(NC(=S)N1CCN(Cc2ccc3c(c2)OCO3)CC1)c1ccc(Cl)cc1,i,i,i,i,i,·,·,·,·,·,·,
Cc1ccc(Nc2c(-c3ccc(N4CCOCC4)cc3)nc3ncccn23)c(C)c1,i,i,i,i,-6.1*,-143%*,62%*,-29%*,96%*,84%*,i,
COCCSc1ccccc1C(=O)N1CCN(c2ccccc2)CC1,i,i,i,i,i,·,·,·,·,·,·,
CCN(CC)CCCN(Cc1cc2cc3c(cc2[nH]c1=O)OCO3)C(=S)Nc1ccccc1,i,i,i,i,i,·,·,·,·,·,·,
COc1cc(/C=C2\C(C)=C(C#N)c3nc(N)c(C#N)c(C)c32)ccc1OCC(=O)O,i,i,i,i,i,·,·,·,·,·,·,
C=CCOc1ccc(Cl)cc1CNC1CCCC1,i,i,-6*,i,-7.3*,321%*,83%*,76%*,91%*,72%*,·,
CCNCCOC(c1ccccc1)c1ccccc1,i,i,i,i,-5.8*,142%*,i,27%*,36%*,i,·,
COc1cc(C(=O)NC2=C(C#N)CCC2)cc(OC)c1OC,i,i,i,i,i,·,·,·,·,·,·,
COC(=O)N/N=C(\C)c1ccc(-n2ccnc2)cc1,i,i,i,i,i,·,·,·,·,·,·,
Cc1ccc(N2C(=O)CCSC23C(=O)Nc2ccccc23)cc1 (stereo not given),i,i,i,i,-6.7*,·,·,·,·,i,i,TRPC4 sel inh 2=i;TRPC4 spec=i;HEK293 MPD ctr 2-1=i;HEK293 MPD ctr-1=i
COc1ccc(OCC(O)CNCc2ccco2)cc1 (stereo not given),i,i,i,i,i,·,·,·,·,·,·,
CCOC(=O)c1c(C)n(C)c2ccc(OC)c(NC(=O)CN3CCN(Cc4ccccc4)CC3)c12,i,i,i,i,-5.7*,i,i,8.5%*,39%*,i,i,
O=C(c1ccco1)N1CCN(C(=O)c2ccc(CS(=O)c3ccc(Cl)cc3)o2)CC1 (stereo not given),i,i,i,i,i,·,·,·,·,·,·,

# From PubChem
